Measured values as given in ChEMBL document CHEMBL4130635, “2,4-Diaminoquinazolines as Dual Toll-like Receptor (TLR) 7/8 Modulators for the Treatment of Hepatitis B Virus” (J Med Chem, 2018).
Activity calls are given as the source filed them. The calls are words filed in the database; no cut-off is given here.

Legend:
[1] = Intrinsic clearance in dog liver microsomes assessed per mg protein at 1 uM up to 60 mins; format: ADME, Canis lupus familiaris, microsome; conditions: read-out: CLH
[2] = Stability in cynomolgus monkey hepatocytes assessed compound turnover at 1 uM after 60 mins; format: ADME, cell-based, Macaca fascicularis, Hepatocyte; conditions: read-out: Drug metabolism
[3] = Protein binding in cynomolgus monkey plasma fraction at 5 uM after 4.5 hrs LC-MS/MS-based rapid equilibrium dialysis method; format: ADME, cell-free, Macaca fascicularis; conditions: read-out: PPB (converted)
[4] = Cmax in C57BL/6J mouse plasma at 1 mg/kg, po by LC-MS analysis; format: ADME, organism-based; design: dose 1 mg/kg, route oral
Method in brief: (§1)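 Healthy C57BL/6 mice, groups of 15, given a single oral dose (0.3, 1, 3, 10 or 30 mg/kg) in 20% HP-β-CD. Blood drawn at 0.5 h. Three mice per group sacrificed at 0.5, 1, 2, 4 or 7 h, and compound in plasma and liver measured by LC−MS. Values rounded to whole numbers.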

[5] = Cmax in C57BL/6J mouse liver at 3 mg/kg, po by LC-MS analysis; format: ADME, organism-based; design: dose 3 mg/kg, route oral; method in brief: as §1
[6] = Cmax in C57BL/6J mouse plasma at 10 mg/kg, po by LC-MS analysis; format: ADME, organism-based; design: dose 10 mg/kg, route oral; method in brief: as §1
[7] = Drug uptake in C57BL/6J mouse liver at 30 mg/kg, po by LC-MS analysis; format: ADME, organism-based; conditions: in vivo; method in brief: as §1
[8] = test system: Plasma; test: Induction of IFNalpha levels in C57BL/6J mouse plasma at 1 mg/kg, po by ELISA; format: functional
[9] = test system: Plasma; test: Induction of IFNalpha levels in C57BL/6J mouse plasma at 3 mg/kg, po by ELISA; format: functional
[10] = test system: Liver; test: Induction of IFNalpha levels in C57BL/6J mouse liver at 3 mg/kg, po by ELISA (reference value: 30 pg/g); format: functional
[11] = test system: Liver; test: Induction of IFNalpha levels in C57BL/6J mouse liver at 30 mg/kg, po by ELISA (reference value: 30 pg/g); format: functional
[12] = test system: Liver; test: Upregulation of IP-10 mRNA expression levels in C57BL/6J mouse liver at 10 mg/kg, po by RT-qPCR analysis (reference value: 1); format: functional
[13] = test system: Plasma; test: Effect on cytokine profile in C57BL/6J mouse plasma assessed as IL-12p70 levels at 1 mg/kg, po by multiplex assay (reference value: 560 pg/ml); format: functional
Method in brief: (§2)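 Single oral gavage in 20% HP-β-CD to healthy C57BL/6 mice, groups of 15 at 0.3, 1, 3, 10 or 30 mg/kg. Three mice per group sacrificed at 0.5, 1, 2, 4 or 7 h. Plasma and liver cytokines by multiplex, maximum level reported, rounded to nearest multiple of 5.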

[14] = test system: Liver; test: Effect on cytokine profile in C57BL/6J mouse liver assessed as IFNgamma levels at 1 mg/kg, po by multiplex assay; format: functional, organism-based; method in brief: as §2
[15] = test system: Plasma; test: Proinflammatory activity in C57BL/6J mouse plasma assessed as CXCL-1 levels at 0.3 mg/kg, po by multiplex assay (reference value: 230 pg/ml); format: functional
[16] = test system: Liver; test: Proinflammatory activity in C57BL/6J mouse liver assessed as IL-6 levels at 10 mg/kg, po by multiplex assay (reference value: 10 pg/g); format: functional
[17] = test system: Liver; test: Anti-inflammatory activity in C57BL/6J mouse liver assessed as IL-10 levels at 0.3 mg/kg, po by multiplex assay (reference value: 2 pg/g); format: functional
Method in brief: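 Mice (C57BL/6) got a single oral dose of 0.3–30 mg/kg in 20% HP-β-CD, in groups of 15. Three per group were sacrificed at 0.5, 1, 2, 4 or 7 h, and liver cytokines were measured by multiplex. Values were rounded to the nearest multiple of 5.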

[18] = Cmax in cynomolgus monkey plasma at 9 mg/kg, po by LC-MS analysis; format: ADME, organism-based, Macaca fascicularis; design: dose 9 mg/kg, route oral
Method in brief: (§3)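 Healthy cynomolgus monkeys received oral doses of 1, 3, 9 and 30 mg/kg, with a 2-week wash-out between doses. Systemic compound concentrations by LC−MS at 0.25, 0.5, 1, 2, 4, 8 and 24 h postdose.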

[19] = Cmax in cynomolgus monkey plasma at 30 mg/kg, po by LC-MS analysis; format: ADME, organism-based, Macaca fascicularis; design: dose 30 mg/kg, route oral; method in brief: as §3
[20] = test system: Cynomolgus monkey; test: Plasma concentration in cynomolgus monkey at 1 mg/kg, po by LC-MS analysis; format: ADME, organism-based, Macaca fascicularis; conditions: in vivo
[21] = test system: Cynomolgus monkey; test: Effect on cytokine profile in cynomolgus monkey plasma assessed as IL-12P70 levels at 1 mg/kg, po after 24 hrs by Luminex assay (reference value: 2.17 pg/ml); format: functional, organism-based; conditions: Macaca fascicularis
Method in brief: (§4)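 Healthy cynomolgus monkeys given single oral doses of 1, 3, 9 and 30 mg/kg, with a 2-week wash-out planned between doses. Systemic cytokine levels in plasma were sampled at 0.5, 1, 2, 4, 9 and 24 h postdose.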

[22] = test system: Cynomolgus monkey; test: Effect on cytokine profile in cynomolgus monkey plasma assessed as IL-12P70 levels at 30 mg/kg, po after 24 hrs by Luminex assay (reference value: 2.17 pg/ml); format: functional, Macaca fascicularis; method in brief: as §4
[23] = test system: Cynomolgus monkey; test: Effect on cytokine profile in cynomolgus monkey plasma assessed as IL-15 levels at 3 mg/kg, po after 24 hrs by Luminex assay (reference value: 20 pg/ml); format: functional, Macaca fascicularis; method in brief: as §4
[24] = test system: Cynomolgus monkey; test: Proinflammatory activity in cynomolgus monkey plasma assessed as TNFalpha levels at 1 mg/kg, po after 24 hrs by Luminex assay (reference value: 285 pg/ml); format: functional, organism-based; conditions: Macaca fascicularis
[25] = test system: Cynomolgus monkey; test: Proinflammatory activity in cynomolgus monkey plasma assessed as IL-8 levels at 9 mg/kg, po after 24 hrs by Luminex assay (reference value: 430 pg/ml); format: functional, Macaca fascicularis
[26] = test system: Cynomolgus monkey; test: Induction of ISG response in cynomolgus monkey plasma assessed as upregulation of Oas1b mRNA expression at 30 mg/kg, po after 24 hrs by Fluidigm RT-qPCR analysis (reference value: 1); format: functional, Macaca fascicularis
Method in brief: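 Cynomolgus monkeys, single oral doses of 1, 3, 9 and 30 mg/kg with a planned 2-week wash-out between doses. Systemic ISG (ISG15, Mx1, OAS1) mRNA was measured by Fluidigm RT-qPCR at 1, 2, 4, 8 and 24 h postdose.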

[27] = test system: Cynomolgus monkey; test: Upregulation of Tlr8 expression in cynomolgus monkey plasma at 1 to 30 mg/kg, po after 24 hrs by Fluidigm RT-qPCR analysis; format: functional, organism-based; conditions: Macaca fascicularis
[28] = Absolute bioavailability in cynomolgus monkey at 1 to 30 mg/kg; format: ADME, organism-based, Macaca fascicularis; conditions: in vivo
[29] = target: TLR7 and TLR8 (Homo sapiens) (UniProt Q9NYK1+Q9NR97); test: Agonist activity at TLR7/8 in human PBMCs co-cultured with primary human hepatocytes infected with HBV genotype C for 12 days assessed as increase in CXCL10 levels up to 5 uM measured after 42 days
[30] = Metabolic stability in human liver microsomes assessed as compound metabolized at 1 uM after 15 mins; format: ADME, microsome; conditions: read-out: Drug metabolism
Method in brief: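 Mouse (M) or human (H) liver microsomes incubated with compound at 1 μM; percent metabolized after 15 min.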

[31] = test system: Toll-like receptor 7/8 (Homo sapiens); test: Agonist activity at TLR7/8 in human PBMCs assessed as decrease in HBsAg levels in human hepatocytes infected with HBV genotype C for 12 days followed by exposure to conditioned supernatant from up to 5 uM compound treated PBMCs measured after 42 days

With CCC[C@@H](CCO)Nc1nc(N)nc2c(F)cccc12 the microsomal CLint at 1 µM [1] was 21 µL/min/mg, the metabolised at 1 h, 1 µM [2] was 98% and the fraction unbound at 4.5 h, 5 µM [3] was 0.46. The Cmax [4] was 9 ng/mL, the Cmax [5] was 385 ng/g and the Cmax [6] was 148 ng/mL. The Drug uptake [7] was 462 ng/g, the Activity [8] was 180 pg/mL and the Activity [9] was 695 pg/mL. The Activity [10] was 765 pg/g, the Activity [11] was 955 pg/g and the “fold change (FC)” value [12] was 800. The Activity [13] was 380 pg/mL, the Activity [14] was “Below limit of detection” and the Activity [15] was 2180 pg/mL. For the same compound, the Activity [16] was 3450 pg/g, the Activity [17] was 730 pg/g and the Cmax [18] was 815 ng/mL. For the same compound, the Cmax [19] was 2070 ng/mL, the Cp [20] was 5.9 ng/mL and the Activity [21] was “Below limit of detection”. For the same compound, the Activity [22] was 10.1 pg/mL, the Activity [23] was 60 pg/mL and the Activity [24] was “Below limit of detection”. For the same compound, the Activity [25] was 1640 pg/mL, the “fold change (FC)” value [26] was 235 and the Activity [27] was “inactive”. For the same compound, the bioavailability [28] was less than 11%, the Activity [29] was “Active” and the metabolised at 0.25 h, 1 µM [30] was 43%. For the same compound, the Activity [31] was “Dose-dependent effect”.
